Measurements collected from several papers.
Lines come from different studies, so protocols differ.
CDK9: Cyclin-dependent kinase 9 (CDK9, Homo sapiens, UniProt P50750)
CDK1: Cyclin-dependent kinase 1 (CDK1, Homo sapiens, UniProt P06493)

SMILES | target | assay | test system | conditions | quantity | result
CC(=O)ON=C1C=CC(=C(C#N)c2ccccc2)C=C1 | Dual specificity protein kinase CLK1 (Clk1, Mus musculus, UniProt P22518) | enzyme activity, inhibitor, ADP detection | – | 20 µM | activity vs control | 99%
NC/C(=C\F)COc1cccc(Cn2c(=S)[nH]c(=O)c3[nH]cnc32)c1 | Myeloperoxidase (Mus musculus, UniProt P11247) | enzyme activity, inhibitor | – | 0.25 µM | remaining activity | 9.08%
COc1cc(Br)cc(C2NC(=O)NC(C)=C2C(=O)OCc2ccccc2)c1O (stereo not shown) | Voltage-dependent T-type calcium channel subunit alpha-1H (CACNA1H, Homo sapiens, UniProt O95180) | ion current, inhibitor, patch clamp | HEK293 | 10 µM | inhibition | > 60%
COc1ccc2oc(-c3ccc4nc(N)oc4c3)c/c(=N\c3ccccc3NC(=O)CCN)c2c1 | Proto-oncogene tyrosine-protein kinase Src (SRC, Homo sapiens, UniProt P12931, T341M) | cell-free assay | – | 1 µM | remaining signal | 90%
C1=C/COCc2cc(ccc2OCCN2CCCC2)Nc2nccc(n2)-c2cccc(c2)COC/1 | Tyrosine-protein kinase Mer (MERTK, Homo sapiens, UniProt Q12866) | binding | – | 0.1 µM | remaining binding | 80%
CCCCC(=O)Nc1ccc(-c2ccc3ncn(CCC)c(=O)c3c2)cn1 | Ankyrin repeat and protein kinase domain-containing protein 1 (ANKK1, Homo sapiens, UniProt Q8NFD2) | binding, competition with immobilised ligand | – | 0.5 µM | remaining binding | 100%
Cc1cc2c(C(N)=O)c(N)n(-c3c(C)ccc(O)c3C)c2nc1C | Proto-oncogene tyrosine-protein kinase Src (SRC, Homo sapiens, UniProt P12931) | enzyme activity, inhibitor, TR-FRET | – | 1.524 nM | inhibition | 20.4%
Cc1cc(O)c(-c2ccc([C@@H](C)CN(C)C)cc2)c2c1[nH]c(=O)c1sccc12 | Dual specificity mitogen-activated protein kinase kinase 7 (MAP2K7, Homo sapiens, UniProt O14733) | enzyme activity, inhibitor | – | 0.1 µM | inhibition | 4.47%
C#Cc1cc(-c2cc(Nc3nc(N[C@@H](C)c4ccc(F)cn4)ncc3Cl)n[nH]2)ccc1C=O | Phosphorylase b kinase gamma catalytic chain, skeletal muscle/heart isoform (PHKG1, Homo sapiens, UniProt Q16816) | enzyme activity, inhibitor | – | 0.2 µM | inhibition | 80.2%
CN1C(=O)CCC(N2C(=O)c3cc4c(cc3C2=O)CN(CCCCCCCC(=O)N2CCC(C(=O)Nc3ncc(SCc5ncc(C(C)(C)C)o5)s3)CC2)C4)C1=O (stereo not shown) | CDK9 | protein level, degrader, western blot | TC-71 | 25 nM | inhibition | 5.1%
C[C@H]1CN(c2ccc(C3CCC(=O)NC3=O)cc2F)CCN1CC12CCC(NS(=O)(=O)c3ccc(Nc4ncc(C(F)(F)F)c(N5CCC[C@](C)(O)C5)n4)c(F)c3)(CC1)CO2 (stereo partly shown) | CDK1 | protein level, degrader, western blot | TOV21G | – | Dmax | 32%
CC(C)(C)c1cnc(CSc2cnc(NC(=O)C3CCN(C(=O)CCCCCCN4Cc5cc6c(cc5C4)C(=O)N(C4CCC(=O)NC4=O)C6=O)CC3)s2)o1 (stereo not shown) | CDK9 | protein level, degrader, western blot | TC-71 | 25 nM | inhibition | 95.8%
C[C@]1(O)CCCN(c2nc(Nc3ccc(S(=O)(=O)N[C@H]4CC[C@H](CN5CCN(c6ccc(C7CCC(=O)NC7=O)cc6F)CC5)CC4)cc3F)ncc2C(F)(F)F)C1 (stereo partly shown) | CDK1 | protein level, degrader, western blot | TOV21G | – | Dmax | 82%
